Assay [1] in a line: inhibitors of TNFa-induced NFkB p65 translocation, primary screen, imaging, HUVEC, MLSMR starter and 10KST1 sets (AID 438;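 active = inhibition above 20% together with a positive visual image hit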;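 also: compound added about 3h40 before a 20 min TNFalpha stimulation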;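 as to inhibition: signal is the nuclear over cytoplasmic p65 intensity ratio per well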). The following applies: HUVEC TNFa-induced p65 nuclear translocation; cell count: measured here: nuclei count (cytotoxicity indicator), at 2.08 µM; inhibition: at 2 µM, stronger effect = higher value, 0% TNFa-plus-vehicle, 100% no-TNFa wells.
A short description of assay [2]: inhibitors of mutant huntingtin aggregation, primary screen, imaging, exon1htt(103Q)mCFP cells, high-content imaging (AID 483;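 active = visual image review flags a hit and inhibition of aggregation exceeds 20%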;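 also: compound exposure lasted 3 days before fixation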;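 as to nuclei count: percent of the per-plate median nuclei count of sample wells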). The following applies: exon1htt(103Q)mCFP cell line, aggregate imaging, at 2 µM; inhibition of aggregation: stronger effect = higher value; nuclei count: measured here: cell count, toxicity.
Assay [3] is described as follows: inhibitors of E-selectin induction by TNFa, primary screen, imaging, HUVEC, immunofluorescence, MLSMR starter and 10KST1 sets (AID 487;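 active = visually confirmed hit in the image check and inhibition above 20%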;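 as to inhibition: signal is fraction of cell area covered by stained E-selectin grains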;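 as to nuclei count: 100% = median nuclei count of all wells on the same plate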). As to conditions: HUVEC TNFalpha-induced E-selectin immunofluorescence imaging, at 2 µM; inhibition: stronger effect = higher value; nuclei count: measured here: cell number, toxicity.
The target of assay [4] is Voltage-gated potassium channel subunit beta-2 (Rattus norvegicus) (UniProt P62483). As to the kind of experiment: KvBeta enzyme negative modulators, primary screen, biochemical, NADPH fluorescence (AID 622).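 Also: slope of raw intensity against log time taken from 70 to 1610 s.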 The following applies: recombinant KvBeta, 4-cyanobenzaldehyde reduction, at 10 µM, stronger effect = higher value.
Assay [5] has the same target. Put plainly: KvBeta positive modulators, primary screen, biochemical, NADPH fluorescence (AID 623;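 active = NADPH fluorescence slope more negative than the mean of all samples by about 3 SD, 99.7% confidence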;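 also: fluorescence intensity change per second fitted from 20 to 320 s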). As to conditions: Recombinant KvBeta, NADPH fluorescence decrease slope, 10 min; at 10 µM; stronger effect = lower value.
Assay [6] concerns the target Muscarinic acetylcholine receptor M4 (Homo sapiens) (UniProt P08173). As to the kind of experiment: compounds altering M4/GIRK thallium flux, either direction, primary screen, M4 allosteric agonist project, cell-based, HEK293 M4/GIRK, BTC-AM (AID 625;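 active = fluorescence slope after compound addition differing from the mean of all tested samples at 99.7% confidence, mostly higher but some lower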;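 also: thallium influx through GIRK channels coupled to M4 in HEK293 cells with BTC-AM dye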). As to conditions: at 10 µM, actives lie on both sides. The essentials: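 Material – HEK293 cells with M4 receptor and GIRK channels · Buffer or medium – pH 7.3 thallium assay buffer · Doses – one dose, 10 µM final · Timing – cells overnight at 37 °C, BTC-AM loading 1 h, reads 2 min total · Measured by – kinetic fluorescence with BTC-AM dye · Controls – carbachol and DMSO controls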

The nature of assay [7]: inhibitors of Sendai virus-induced IRF3 signaling, primary screen, TLR/RLR signaling modifier project, cell-based, Sendai virus stimulus, luciferase, 10K MLSCN set (AID 602276;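 active = inhibition at or above 50% at 10 µM; inactive = inhibition below 50%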;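 also: firefly luciferase from ISG56 promoter only with Renilla not read in this screen; 0% = Sendai virus plus DMSO and 100% = medium plus DMSO without virus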). The following applies: HEK293 RL24 IRF3 luciferase reporter, at 10 µM, stronger effect = higher value. (Reporter assays use an easily measured gene product as a stand-in for the process of interest.)
Assay [8] is described as follows: inhibitors of poly I:C-induced TLR3 signaling, primary screen, cell-based, poly I:C stimulus, luciferase, 10K MLSCN set (AID 602277;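 active = inhibition of the reporter signal at or above 50%; inactive = inhibition below 50%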). The following applies: HEK293-TLR3 RL24 IRF3 luciferase reporter, at 10 µM, stronger effect = higher value.

One may read the inhibition as the relative decrease from the control value, in per cent.

Calls of active or inactive are those of the source.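 The calls were made as follows, unless noted: active = fluorescence slope higher than the sample average by over 3 SD (cut at about -0.22 in these data, passing the limit was not always enough); inactive = the rest.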

Chain of Muscarinic acetylcholine receptor M4 (Homo sapiens) (P08173 whole entry, looked up): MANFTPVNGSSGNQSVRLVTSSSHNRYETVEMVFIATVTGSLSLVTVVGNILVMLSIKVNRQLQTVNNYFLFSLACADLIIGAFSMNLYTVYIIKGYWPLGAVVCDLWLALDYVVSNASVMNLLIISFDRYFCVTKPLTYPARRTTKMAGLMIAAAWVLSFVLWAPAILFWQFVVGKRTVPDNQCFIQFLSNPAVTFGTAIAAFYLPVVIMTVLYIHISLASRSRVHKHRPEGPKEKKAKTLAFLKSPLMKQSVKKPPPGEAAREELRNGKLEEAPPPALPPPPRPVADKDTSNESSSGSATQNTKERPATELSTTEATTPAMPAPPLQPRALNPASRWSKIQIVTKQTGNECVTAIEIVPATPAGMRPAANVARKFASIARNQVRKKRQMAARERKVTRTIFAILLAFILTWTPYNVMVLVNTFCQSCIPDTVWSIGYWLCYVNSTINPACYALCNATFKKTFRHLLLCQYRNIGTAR
Chain of Voltage-gated potassium channel subunit beta-2 (Rattus norvegicus) (P62483 whole entry, looked up): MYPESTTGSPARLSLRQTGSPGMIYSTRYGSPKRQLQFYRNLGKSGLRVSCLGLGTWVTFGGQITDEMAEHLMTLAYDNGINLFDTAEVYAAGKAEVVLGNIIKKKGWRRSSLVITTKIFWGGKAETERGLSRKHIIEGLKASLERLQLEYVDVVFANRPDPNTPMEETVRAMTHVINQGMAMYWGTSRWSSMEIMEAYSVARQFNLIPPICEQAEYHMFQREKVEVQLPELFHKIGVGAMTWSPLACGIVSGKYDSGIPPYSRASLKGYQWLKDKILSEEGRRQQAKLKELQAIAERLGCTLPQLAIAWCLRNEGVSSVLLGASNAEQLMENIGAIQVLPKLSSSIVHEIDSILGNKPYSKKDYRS

As to `CC1CCN(CC(O)COC2CCC(C(C)(C)C)CC2)CC1` (centres undefined), the cell count in assay [1] was determined as 719. In addition, the inhibition was -6.8% (inactive) in assay [1], -11.7% (inactive) in assay [3], 6.5% (inactive) in assay [7] and -5.56% (inactive) in assay [8]. In addition, the inhibition of aggregation in assay [2] was 1.9% (inactive). Further, the values for the nuclei count in assay [2] and in assay [3] were 118% and 111%, respectively. The results for the fluorescence slope in assay [4] and in assay [6] were -0.453 (inactive) and 0.00347 (inactive), respectively. In assay [5], the NADPH fluorescence slope was -0.000251 (inactive).

`COc1ccc(C(=O)N2CCOCC2)cc1Br`: the cell count in assay [1] came out at 406. Also, the inhibition in assay [1] was -7.6% (inactive); in assay [3] it was -24.6% (inactive); in assay [7] it was -0.192% (inactive); in assay [8], -3.39% (inactive). Also, in assay [2], the inhibition of aggregation is 5.4% (inactive). The nuclei count in assay [2] turned out to be 90.8%; in assay [3], 108%. Moreover, the results for the fluorescence slope in assay [4] and in assay [6] were -0.49 (inactive) and 0.0055 (inactive), respectively. Besides, the NADPH fluorescence slope in assay [5] is 3.2e-05 (inactive).

For the compound `CN1CCc2nc(SCC(=O)Nc3ccc(F)cc3)c(C#N)cc2C1`, the cell count in assay [1] worked out at 646. In addition, the inhibition in assay [1] is -14.8% (inactive); in assay [3], -75.1% (inactive); in assay [7], -24.5% (inactive); in assay [8] it was -52.9% (inactive). Moreover, the inhibition of aggregation in assay [2] was -16.9% (inactive). In addition, the nuclei count in assay [2] and in assay [3] was 101% in each case. The fluorescence slope in assay [4] was -0.456 (inactive); in assay [6] it was 0.00558 (inactive). Further, the NADPH fluorescence slope in assay [5] is 0.000133 (inactive).

For the compound `CN=C(C)C1=C(O)C(C(=O)OC)C(C)(C)CC1=O` (centres undefined), the cell count in assay [1] was 506. The inhibition in assay [1] is 5% (inactive); in assay [3], -187% (inactive); in assay [7] it was 16.6% (inactive); in assay [8] it was 16.6% (inactive). Besides, the inhibition of aggregation in assay [2] was -7.4% (inactive). Moreover, the nuclei count in assay [2] turned out to be 108%; in assay [3] it was 122%. Besides, the fluorescence slope in assay [4] is -0.54 (inactive); in assay [6] it was 0.00531 (inactive). In assay [5], the NADPH fluorescence slope is -0.00011 (inactive).

For `CCCn1c(SCC(=O)N2CCCc3ccccc32)nnc1-c1ccccn1`, in assay [1], the cell count came out at 471. Also, the inhibition in assay [1] is -0.8% (inactive); in assay [3], -20.1% (inactive); in assay [7], 20.3% (inactive); in assay [8], 20% (inactive). The inhibition of aggregation in assay [2] is -0.4% (inactive). In addition, the nuclei count in assay [2] worked out at 100%; in assay [3] it was 113%. Also, the fluorescence slope is -0.59 (inactive) in assay [4] and 0.00584 (inactive) in assay [6]. The NADPH fluorescence slope in assay [5] is -6.6e-06 (inactive).

`CSc1ccccc1NC(=O)CN(Cc1ccccc1)S(C)(=O)=O`: the cell count in assay [1] stood at 768. In addition, the inhibition in assay [1] was -15.1% (inactive); in assay [3], -78.6% (inactive); in assay [7], 21.8% (inactive); in assay [8], 19.7% (inactive). In addition, the inhibition of aggregation in assay [2] was -4.2% (inactive). Further, the nuclei count in assay [2] was determined as 115%; in assay [3] it was 103%. Also, the fluorescence slope is -0.564 (inactive) in assay [4] and 0.00609 (inactive) in assay [6]. Besides, in assay [5], the NADPH fluorescence slope is -3.2e-05 (inactive).

As for `CCCC1(C(=O)OCC)NC(c2ccc(N(C)C)cc2)C2C(=O)N(c3ccccc3)C(=O)C21` (centres undefined), the cell count in assay [1] stood at 468. In addition, the inhibition in assay [1] was -0.5% (inactive); in assay [3], -15.1% (inactive); in assay [7] it was 8.02% (inactive); in assay [8] it was 20.7% (inactive). For the same compound, the inhibition of aggregation in assay [2] was 4.8% (inactive). The nuclei count in assay [2] stood at 92.4%; in assay [3] it was 95%. In addition, the fluorescence slope in assay [4] is -0.465 (inactive); in assay [6], 0.0068 (inactive). Moreover, the NADPH fluorescence slope in assay [5] was -6.2e-05 (inactive).

As for `Cc1cc2nc3c(nc2cc1C)C1(C(=O)O)CCC3(C)C1(C)C` (centres undefined), the cell count in assay [1] was found to be 376. The inhibition in assay [1] was -12.3% (inactive); in assay [3], -109% (inactive); in assay [7], 13.5% (inactive); in assay [8], 15.6% (inactive). Besides, the inhibition of aggregation in assay [2] was -4.4% (inactive). The nuclei count in assay [2] was 95%; in assay [3] it was 101%. For the same compound, the fluorescence slope in assay [4] is -0.547 (inactive); in assay [6], 0.00318 (inactive). In addition, in assay [5], the NADPH fluorescence slope was -0.000111 (inactive).

With `CCCn1c2ccccc2c2nnc(SCC(=O)Nc3ncccn3)nc21`, the cell count in assay [1] came out at 696. The inhibition in assay [1] was -4.4% (inactive); in assay [3], -10.4% (inactive); in assay [7], 12.2% (inactive); in assay [8], 21.2% (inactive). Besides, in assay [2], the inhibition of aggregation is -41% (inactive). In addition, the nuclei count in assay [2] amounted to 53.5%; in assay [3] it was 98.8%. The fluorescence slope in assay [4] was -0.551 (inactive); in assay [6], 0.00402 (inactive). Further, in assay [5], the NADPH fluorescence slope is -1.7e-05 (inactive).

In the case of `CN(Cc1cnn(C)c1)C(=O)c1cc2ccccc2oc1=O`, the cell count in assay [1] amounted to 682. Also, the inhibition in assay [1] was 13% (inactive); in assay [3], 40% (inactive); in assay [7], 11.1% (inactive); in assay [8] it was 14% (inactive). In assay [2], the inhibition of aggregation was -9.2% (inactive). Further, the nuclei count in assay [2] was determined as 92.1%; in assay [3], 98.2%. The values for the fluorescence slope in assay [4] and in assay [6] were -0.484 (inactive) and 0.00454 (inactive), respectively. For the same compound, the NADPH fluorescence slope in assay [5] was -5.1e-05 (inactive).

With `COc1ccc(C2=NOC(C(=O)NCc3ccc(F)cc3)C2)cc1OC` (centres undefined), the cell count in assay [1] was found to be 601. Further, the inhibition was 14.3% (inactive) in assay [1], -172% (inactive) in assay [3], 22.8% (inactive) in assay [7] and 82.8% (active) in assay [8]. The inhibition of aggregation in assay [2] is -82.4% (inactive). Besides, the nuclei count came out at 2.5% in assay [2] and 99.1% in assay [3]. For the same compound, the results for the fluorescence slope in assay [4] and in assay [6] were -0.493 (inactive) and 0.00618 (inactive), respectively. In addition, the NADPH fluorescence slope in assay [5] was 4.2e-05 (inactive).

Consider `O=C(O)CCNc1ccc2c(c1)OCCO2`, for which, in assay [1], the cell count was found to be 510. Besides, the inhibition in assay [1] is -26.5% (inactive); in assay [3], -25.3% (inactive); in assay [7] it was 4.8% (inactive); in assay [8], 5.31% (inactive). Moreover, in assay [2], the inhibition of aggregation was 10% (inactive). For the same compound, the nuclei count in assay [2] was 118%; in assay [3], 116%. Further, the results for the fluorescence slope in assay [4] and in assay [6] were -0.348 (inactive) and 0.00514 (inactive), respectively. The NADPH fluorescence slope in assay [5] was -3.8e-05 (inactive).

`N#CC1=C(N)SC(N)=C(C#N)C1CCc1ccccc1`: in assay [1], the cell count stood at 300. Further, the inhibition was -3.2% (inactive) in assay [1], -171% (inactive) in assay [3], 18% (inactive) in assay [7] and 26.3% (inactive) in assay [8]. For the same compound, the inhibition of aggregation in assay [2] was -16.8% (inactive). Also, the nuclei count in assay [2] stood at 83%; in assay [3], 104%. In addition, the fluorescence slope is -0.543 (inactive) in assay [4] and 0.00612 (inactive) in assay [6]. For the same compound, the NADPH fluorescence slope in assay [5] was -2e-06 (inactive).

In the case of `CC(=O)N1CCc2cc(S(=O)(=O)CCC(=O)N3CCN(c4ccccn4)CC3)ccc21`, in assay [1], the cell count stood at 592. Further, the inhibition was -2.7% (inactive) in assay [1], -65.1% (inactive) in assay [3], -15.2% (inactive) in assay [7] and -27.2% (inactive) in assay [8]. Also, the inhibition of aggregation in assay [2] was 2.8% (inactive). Besides, the nuclei count in assay [2] came to 107%; in assay [3], 94.5%. In addition, the fluorescence slope in assay [4] is -0.456 (inactive); in assay [6], 0.0102 (inactive). For the same compound, the NADPH fluorescence slope in assay [5] is 5.1e-05 (inactive).

The values are drawn from PubChem BioAssay.
